Test results from ChEMBL document CHEMBL1128568, “Design and structure-activity relationships of C-terminal cyclic neurotensin fragment analogues” (J Med Chem, 1995).
Non-standard residues stand in square brackets, D forms with d. Residues, ends and D or L forms follow the SMILES beside them. NMeR = CN[C@@H](CCCNC(=N)N)C(=O)O; Tle = CC(C)(C)[C@H](N)C(=O)O

Assay: Binding affinity against neurotensin receptor.
Summary of the method: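 Neonatal (10-day postnatal) mouse brain membranes, cerebellum removed, washed by repeated 100000g spins in 5 mM Tris pH 7.5, resuspended 1 g wet weight/mL in 50 mM Tris pH 7.4 with BSA, bacitracin, EDTA, phenanthroline, PMSF. Competition against [3H]NT (0.20 nM final) or [125I-Tyr3]NT (0.21 nM final), 30 min at 25 °C. Separation by filtration on PEI-soaked GF/B filters. Nonspecific binding with 1 μM NT.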

Row | Compound | Ki
1 | CC(C)C[C@H](NC(=O)[C@@H](N)CCC(=O)O)C(=O)N[C@@H](Cc1ccc(O)cc1)C(=O)N[C@@H](CCC(=O)O)C(=O)N[C@@H](CC(N)=O)C(=O)N[C@@H](CCCCN)C(=O)N1CCC[C@H]1C(=O)N1C(=O)[C@H](CCC(=O)NCC(=O)O)NC(=O)[C@H](Cc2c[nH]c3ccccc23)NC(=O)[C@@H]2CCCN2C(=O)[C@H](CCCCN)NC(=O)[C@H]1CCCN=C(N)N | 250 nM
2 | CC(C)C[C@H](NC(=O)C[C@@H]1NC(=O)[C@H](Cc2c[nH]c3ccccc23)NC(=O)[C@@H]2CCCN2C(=O)[C@H](CCCCN)NC(=O)[C@@H](CCCN=C(N)N)N(C(=O)[C@@H]2CCCN2C(=O)[C@H](CCCCN)NC(=O)[C@H](CC(N)=O)NC(=O)[C@H](CCC(=O)O)NC(=O)[C@H](Cc2ccc(O)cc2)NC(=O)[C@H](CC(C)C)NC(=O)[C@@H](N)CCC(=O)O)C1=O)C(=O)O | 910 nM
3 | CC(C)C[C@H](NC(=O)[C@@H](N)CCC(=O)O)C(=O)N[C@@H](Cc1ccc(O)cc1)C(=O)N[C@@H](CCC(=O)O)C(=O)N[C@@H](CC(N)=O)C(=O)N[C@@H](CCCCN)C(=O)N1CCC[C@H]1C(=O)N(C)[C@@H](CCCN=C(N)N)C(=O)N1C(=O)[C@H](CC(C)C)NC(=O)[C@@H](CCC(=O)O)NC(=O)[C@H](Cc2c[nH]c3ccccc23)NC(=O)[C@@H]2CCCN2C(=O)[C@H]1CCCCN | 2500 nM
4 | CC(C)C[C@H](NC(=O)CC[C@@H]1NC(=O)[C@H](Cc2c[nH]c3ccccc23)NC(=O)[C@@H]2CCCN2C(=O)[C@H](C)NC(=O)[C@@H](CCCN=C(N)N)N(C(=O)[C@@H]2CCCN2C(=O)[C@H](CCCCN)NC(=O)[C@H](CC(N)=O)NC(=O)[C@H](CCC(=O)O)NC(=O)[C@H](Cc2ccc(O)cc2)NC(=O)[C@H](CC(C)C)NC(=O)[C@@H](N)CCC(=O)O)C1=O)C(=O)O | > 10000 nM
5 | CC(C)C[C@H](NC(=O)[C@@H](N)CCC(=O)O)C(=O)N[C@@H](Cc1ccc(O)cc1)C(=O)N[C@@H](CCC(=O)O)C(=O)N[C@@H](CC(N)=O)C(=O)N[C@@H](CCCCN)C(=O)N1CCC[C@H]1C(=O)N1C(=O)[C@H](CCC(=O)O)NC(=O)[C@H](Cc2c[nH]c3ccccc23)NC(=O)[C@@H]2CCCN2C(=O)[C@H](CCCCN)NC(=O)[C@H]1CCCN=C(N)N | > 10000 nM
6 | CC(C)C[C@H](NC(=O)[C@@H]1CSSC[C@@H](NC(=O)[C@H](CCCN=C(N)N)N(C)C(=O)[C@@H]2CCCN2C(=O)[C@H](CCCCN)NC(=O)[C@H](CC(N)=O)NC(=O)[C@H](CCC(=O)O)NC(=O)[C@H](Cc2ccc(O)cc2)NC(=O)[C@H](CC(C)C)NC(=O)[C@@H](N)CCC(=O)O)C(=O)N2CCC[C@@H]2C(=O)N[C@@H](Cc2c[nH]c3ccccc23)C(=O)N1)C(=O)O | 810 nM
7 | CC(C)C[C@H](NC(=O)[C@@H](N)CCC(=O)O)C(=O)N[C@@H](Cc1ccc(O)cc1)C(=O)N[C@@H](CCC(=O)O)C(=O)N[C@@H](CC(N)=O)C(=O)N[C@@H](CCCCN)C(=O)N1CCC[C@H]1C(=O)N1C(=O)[C@H](CC(C)C)NC(=O)[C@H](C(C)(C)C)NC(=O)[C@H](Cc2c[nH]c3ccccc23)NC(=O)[C@@H]2CCCN2C(=O)[C@H](CCCCN)NC(=O)[C@@H]1CCCN=C(N)N | 410 nM
8 | CC(C)C[C@H](NC(=O)[C@H](CCC(=O)O)NC(=O)[C@H](Cc1c[nH]c2ccccc12)NC(=O)[C@@H]1CCCN1C(=O)[C@H](CCCCN)NC(=O)[C@H](CCCN=C(N)N)N(C)C(=O)[C@@H]1CCCN1C(=O)[C@H](CCCCN)NC(=O)[C@H](CC(N)=O)NC(=O)[C@H](CCC(=O)O)NC(=O)[C@H](Cc1ccc(O)cc1)NC(=O)[C@H](CC(C)C)NC(=O)[C@@H](N)CCC(=O)O)C(=O)O (H-ELYENKP[NMeR]KPWEL-OH) | > 10000 nM
9 | CC(C)C[C@H](NC(=O)CCC[C@@H]1NC(=O)[C@H](Cc2c[nH]c3ccccc23)NC(=O)[C@@H]2CCCN2C(=O)[C@H](CCCCN)NC(=O)[C@H](CCCN=C(N)N)N(C(=O)[C@@H]2CCCN2C(=O)[C@H](CCCCN)NC(=O)[C@H](CC(N)=O)NC(=O)[C@H](CCC(=O)O)NC(=O)[C@H](Cc2ccc(O)cc2)NC(=O)[C@H](CC(C)C)NC(=O)[C@@H](N)CCC(=O)O)C1=O)C(=O)O | 830 nM
10 | CC(C)C[C@H](NC(=O)[C@@H](N)CCC(=O)O)C(=O)N[C@@H](Cc1ccc(O)cc1)C(=O)N[C@@H](CCC(=O)O)C(=O)N[C@@H](CC(N)=O)C(=O)N[C@@H](CCCCN)C(=O)N1CCC[C@H]1C(=O)N(C)[C@@H](CCCN=C(N)N)C(=O)N1C(=O)[C@H](CC(C)C)NC(=O)[C@H](CCC(=O)O)NC(=O)[C@H](Cc2c[nH]c3ccccc23)NC(=O)[C@@H]2CCCN2C(=O)[C@@H]1CCCCN | 770 nM

The remaining lines, values ahead:

Row | Ki | Compound
11 | 0.67 nM | CC(C)C[C@H](NC(=O)[C@@H](NC(=O)[C@H](Cc1c[nH]c2ccccc12)NC(=O)[C@@H]1CCCN1C(=O)[C@H](CCCCN)NC(=O)[C@H](CCCN=C(N)N)N(C)C(=O)[C@@H]1CCCN1C(=O)[C@H](CCCCN)NC(=O)[C@H](CC(N)=O)NC(=O)[C@H](CCC(=O)O)NC(=O)[C@H](Cc1ccc(O)cc1)NC(=O)[C@H](CC(C)C)NC(=O)[C@@H](N)CCC(=O)O)C(C)(C)C)C(=O)O (H-ELYENKP[NMeR]KPW[Tle]L-OH)
12 | 16 nM | CC(C)C[C@H](NC(=O)CC[C@@H]1NC(=O)[C@H](Cc2c[nH]c3ccccc23)NC(=O)[C@@H]2CCCN2C(=O)[C@H](CCCCN)NC(=O)[C@@H](CCCN=C(N)N)N(C(=O)[C@@H]2CCCN2C(=O)[C@H](CCCCN)NC(=O)[C@H](CC(N)=O)NC(=O)[C@H](CCC(=O)O)NC(=O)[C@H](Cc2ccc(O)cc2)NC(=O)[C@H](CC(C)C)NC(=O)[C@@H](N)CCC(=O)O)C1=O)C(=O)O
13 | > 10000 nM | CC(C)CC(NC(=O)CC[C@H]1NC(=O)[C@H](Cc2c[nH]c3ccccc23)NC(=O)[C@@H]2CCCN2C(=O)[C@H](CCCCN)NC(=O)[C@@H](CCCN=C(N)N)N(C(=O)[C@@H]2CCCN2C(=O)[C@H](CCCCN)NC(=O)[C@H](CC(N)=O)NC(=O)C(CCC(=O)O)NC(=O)[C@H](Cc2ccc(O)cc2)NC(=O)[C@H](CC(C)C)NC(=O)C(N)CCC(=O)O)C1=O)C(=O)O (stereo in doubt)
14 | 83 nM | CC(C)C[C@H](NC(=O)[C@H]1NC(=O)[C@H](Cc2c[nH]c3ccccc23)NC(=O)[C@H]2CCCN2C(=O)[C@H](NC(=O)[C@H](CCCN=C(N)N)N(C)C(=O)[C@@H]2CCCN2C(=O)[C@H](CCCCN)NC(=O)[C@H](CC(N)=O)NC(=O)[C@H](CCC(=O)O)NC(=O)[C@H](Cc2ccc(O)cc2)NC(=O)[C@H](CC(C)C)NC(=O)[C@@H](N)CCC(=O)O)CSSC1(C)C)C(=O)O
15 | 28 nM | CC(C)CC(NC(=O)CC[C@@H]1NC(=O)[C@H](Cc2c[nH]c3ccccc23)NC(=O)[C@@H]2CCCN2C(=O)[C@H](CCCCN)NC(=O)[C@H](CCCN=C(N)N)N(C)C(=O)CN(C(=O)[C@@H]2CCCN2C(=O)[C@H](CCCCN)NC(=O)[C@H](CC(N)=O)NC(=O)[C@H](CCC(=O)O)NC(=O)[C@H](Cc2ccc(O)cc2)NC(=O)[C@H](CC(C)C)NC(=O)[C@@H](N)CCC(=O)O)C1=O)C(=O)O (some centres undefined)
16 | 4400 nM | CC(C)C[C@H](NC(=O)[C@H]1NC(=O)[C@H](Cc2c[nH]c3ccccc23)NC(=O)[C@H]2CCCN2C(=O)[C@H](NC(=O)[C@H](CCCN=C(N)N)N(C)C(=O)[C@@H]2CCCN2C(=O)[C@H](CCCCN)NC(=O)[C@H](CC(N)=O)NC(=O)[C@H](CCC(=O)O)NC(=O)[C@H](Cc2ccc(O)cc2)NC(=O)[C@H](CC(C)C)NC(=O)[C@@H](N)CCC(=O)O)C(C)(C)SSC1(C)C)C(=O)O
17 | 1600 nM | CC(C)C[C@H](NC(=O)[C@@H](N)CCC(=O)O)C(=O)N[C@@H](Cc1ccc(O)cc1)C(=O)N[C@@H](CCC(=O)O)C(=O)N[C@@H](CC(N)=O)C(=O)N[C@@H](CCCCN)C(=O)N1CCC[C@H]1C(=O)N(C)[C@@H](CCCN=C(N)N)C(=O)N1C(=O)[C@H](CC(C)C)NC(=O)[C@@H](CCC(=O)O)NC(=O)[C@H](Cc2c[nH]c3ccccc23)NC(=O)[C@@H]2CCCN2C(=O)[C@@H]1CCCCN
18 | 260 nM | CC(=O)N(C(=O)[C@@H]1CCCN1C(=O)[C@H](CCCCN)NC(=O)[C@H](CC(N)=O)NC(=O)[C@H](CCC(=O)O)NC(=O)[C@H](Cc1ccc(O)cc1)NC(=O)[C@H](CC(C)C)NC(=O)[C@@H](N)CCC(=O)O)[C@@H](CCCN=C(N)N)C(=O)N[C@@H](CCCCN)C(=O)N1CCC[C@H]1C(=O)N[C@@H](Cc1c[nH]c2ccccc12)C(=O)N[C@@H](CCC(N)=O)C(=O)N[C@@H](CC(C)C)C(=O)O
19 | 440 nM | CC(C)C[C@H](NC(=O)[C@@H](N)CCC(=O)O)C(=O)N[C@@H](Cc1ccc(O)cc1)C(=O)N[C@@H](CCC(=O)O)C(=O)N[C@@H](CC(N)=O)C(=O)N[C@@H](CCCCN)C(=O)N1CCC[C@H]1C(=O)N1C(=O)[C@H](CC(C)C)NC(=O)[C@H](C(C)(C)C)NC(=O)[C@H](Cc2ccc(O)cc2)NC(=O)[C@@H]2CCCN2C(=O)[C@H](CCCCN)NC(=O)[C@H]1CCCN=C(N)N
